One may read the IC50 as the midpoint of a concentration-inhibition curve.

The results in this text go back to ChEMBL document CHEMBL1137238, “The synthesis and SAR of 2-amino-pyrrolo[2,3-d]pyrimidines: a new class of Aurora-A kinase inhibitors” (Bioorg Med Chem Lett, 2006).

Test [1] has as its target T1, Cyclin-dependent kinase 4 (Homo sapiens, UniProt P11802). In words: Inhibition of retinoblastoma phosphorylation by CDK4. In kind it is functional. An outline of the steps:
(§1)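 Purified CDK4 incubated with compounds and retinoblastoma protein substrate in 100 mM Hepes pH 7.5, 75 mM NaCl, 2 mM DTT, 10 mM MgCl2, 30 μM ATP. Stopped after 35 min. Rb phosphorylation at Ser795 measured colorimetrically with a phospho-specific antibody.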

Test [2] addresses Vascular endothelial growth factor receptor (Homo sapiens, UniProt P17948+P35916+P35968). Description: Inhibition of VEGFR. Format: protein assay.
For test [3], the target named is Cyclin-dependent kinase 7 (Homo sapiens, UniProt P50613). Description: Inhibition of CDK7.
Sequence of Cyclin-dependent kinase 7 (P50613 whole entry): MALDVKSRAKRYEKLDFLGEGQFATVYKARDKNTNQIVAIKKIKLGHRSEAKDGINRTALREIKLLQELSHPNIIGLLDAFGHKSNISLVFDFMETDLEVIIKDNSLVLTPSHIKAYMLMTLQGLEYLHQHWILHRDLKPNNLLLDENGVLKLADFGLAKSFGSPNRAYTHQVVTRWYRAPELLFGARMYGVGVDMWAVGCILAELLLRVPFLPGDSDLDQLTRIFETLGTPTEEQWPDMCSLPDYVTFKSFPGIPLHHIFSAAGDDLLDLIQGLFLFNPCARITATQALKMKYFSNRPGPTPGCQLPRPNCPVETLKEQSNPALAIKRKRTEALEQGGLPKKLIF
The target of test [4] is BDNF/NT-3 growth factors receptor (Homo sapiens, UniProt Q16620). Description: Inhibition of TrkB.
Sequence of BDNF/NT-3 growth factors receptor (Q16620 whole entry): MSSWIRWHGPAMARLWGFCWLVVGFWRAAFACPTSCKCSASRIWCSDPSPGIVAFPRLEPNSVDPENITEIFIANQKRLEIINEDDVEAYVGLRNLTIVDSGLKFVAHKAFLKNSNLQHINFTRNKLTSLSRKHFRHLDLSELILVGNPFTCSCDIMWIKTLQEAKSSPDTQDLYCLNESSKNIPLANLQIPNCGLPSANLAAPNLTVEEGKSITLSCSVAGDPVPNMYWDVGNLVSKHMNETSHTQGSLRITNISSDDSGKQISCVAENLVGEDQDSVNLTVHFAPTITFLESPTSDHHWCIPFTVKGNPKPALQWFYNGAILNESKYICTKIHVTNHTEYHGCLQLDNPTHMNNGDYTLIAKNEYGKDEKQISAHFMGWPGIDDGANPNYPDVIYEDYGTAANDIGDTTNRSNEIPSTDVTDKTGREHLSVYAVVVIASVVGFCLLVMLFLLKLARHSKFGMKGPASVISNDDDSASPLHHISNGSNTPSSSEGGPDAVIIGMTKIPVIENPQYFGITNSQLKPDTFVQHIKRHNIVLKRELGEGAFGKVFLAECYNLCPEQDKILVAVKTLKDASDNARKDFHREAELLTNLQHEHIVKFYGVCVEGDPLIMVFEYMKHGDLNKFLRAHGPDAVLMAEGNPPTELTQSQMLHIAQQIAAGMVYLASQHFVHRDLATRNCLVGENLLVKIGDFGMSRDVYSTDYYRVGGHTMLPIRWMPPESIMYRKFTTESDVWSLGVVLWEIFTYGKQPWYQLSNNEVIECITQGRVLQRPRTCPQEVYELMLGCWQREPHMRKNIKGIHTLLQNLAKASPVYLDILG
In test [5] the target is Insulin receptor (Homo sapiens, UniProt P06213). In words: Inhibition of IRK.
Sequence of Insulin receptor (P06213 28-758 limits assumed): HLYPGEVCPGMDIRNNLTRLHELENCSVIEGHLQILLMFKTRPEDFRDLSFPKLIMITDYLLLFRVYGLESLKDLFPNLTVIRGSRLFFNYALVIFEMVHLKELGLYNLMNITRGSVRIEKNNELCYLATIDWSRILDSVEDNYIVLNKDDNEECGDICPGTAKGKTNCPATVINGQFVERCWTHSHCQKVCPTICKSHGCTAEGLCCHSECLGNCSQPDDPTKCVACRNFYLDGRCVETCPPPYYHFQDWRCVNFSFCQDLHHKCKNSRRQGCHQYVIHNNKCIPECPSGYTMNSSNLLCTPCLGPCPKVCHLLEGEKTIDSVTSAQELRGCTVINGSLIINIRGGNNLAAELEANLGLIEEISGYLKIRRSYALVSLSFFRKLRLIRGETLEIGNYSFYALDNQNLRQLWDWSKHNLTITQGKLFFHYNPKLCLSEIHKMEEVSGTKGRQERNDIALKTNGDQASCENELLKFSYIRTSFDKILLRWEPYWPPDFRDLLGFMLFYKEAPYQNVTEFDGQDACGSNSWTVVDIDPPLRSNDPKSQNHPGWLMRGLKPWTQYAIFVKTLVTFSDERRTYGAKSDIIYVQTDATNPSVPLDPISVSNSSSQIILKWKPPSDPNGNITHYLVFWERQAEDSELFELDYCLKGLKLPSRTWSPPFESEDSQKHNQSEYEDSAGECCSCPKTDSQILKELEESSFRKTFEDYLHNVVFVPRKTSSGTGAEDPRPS
Sequence of Insulin receptor (P06213 763-1382 limits assumed): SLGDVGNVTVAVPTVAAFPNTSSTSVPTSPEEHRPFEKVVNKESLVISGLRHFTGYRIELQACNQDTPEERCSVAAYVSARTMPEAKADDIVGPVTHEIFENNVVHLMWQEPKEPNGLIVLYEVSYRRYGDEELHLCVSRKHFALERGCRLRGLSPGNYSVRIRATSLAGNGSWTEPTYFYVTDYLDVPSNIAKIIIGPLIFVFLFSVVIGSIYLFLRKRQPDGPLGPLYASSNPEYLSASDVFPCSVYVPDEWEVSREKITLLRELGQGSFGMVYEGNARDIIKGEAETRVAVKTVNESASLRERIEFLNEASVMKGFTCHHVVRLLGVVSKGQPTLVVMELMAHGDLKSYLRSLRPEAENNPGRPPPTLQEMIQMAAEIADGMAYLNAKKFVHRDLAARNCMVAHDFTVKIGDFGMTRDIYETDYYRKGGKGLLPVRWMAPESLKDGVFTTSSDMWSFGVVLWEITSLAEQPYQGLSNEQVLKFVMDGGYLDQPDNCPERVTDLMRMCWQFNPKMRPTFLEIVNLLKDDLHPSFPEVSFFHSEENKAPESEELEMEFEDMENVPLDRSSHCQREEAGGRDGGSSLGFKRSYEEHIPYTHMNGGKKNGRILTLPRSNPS
Test [6] deals with Cyclin-dependent kinase 1 (Homo sapiens, UniProt P06493). In words: Inhibition of CDK1.
Sequence of Cyclin-dependent kinase 1 (P06493 whole entry): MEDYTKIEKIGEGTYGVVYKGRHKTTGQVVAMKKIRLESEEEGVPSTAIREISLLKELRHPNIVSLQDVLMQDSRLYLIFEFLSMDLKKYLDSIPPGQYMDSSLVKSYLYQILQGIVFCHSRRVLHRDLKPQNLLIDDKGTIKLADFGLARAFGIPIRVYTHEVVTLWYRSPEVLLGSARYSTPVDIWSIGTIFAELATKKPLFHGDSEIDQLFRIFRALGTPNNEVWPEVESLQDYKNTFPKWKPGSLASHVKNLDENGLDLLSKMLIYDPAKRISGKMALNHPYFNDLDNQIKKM
In test [7] the target is Proto-oncogene tyrosine-protein kinase Src (Homo sapiens, UniProt P12931). Description: Inhibition of c-src.
Sequence of Proto-oncogene tyrosine-protein kinase Src (P12931 2-536 limits assumed): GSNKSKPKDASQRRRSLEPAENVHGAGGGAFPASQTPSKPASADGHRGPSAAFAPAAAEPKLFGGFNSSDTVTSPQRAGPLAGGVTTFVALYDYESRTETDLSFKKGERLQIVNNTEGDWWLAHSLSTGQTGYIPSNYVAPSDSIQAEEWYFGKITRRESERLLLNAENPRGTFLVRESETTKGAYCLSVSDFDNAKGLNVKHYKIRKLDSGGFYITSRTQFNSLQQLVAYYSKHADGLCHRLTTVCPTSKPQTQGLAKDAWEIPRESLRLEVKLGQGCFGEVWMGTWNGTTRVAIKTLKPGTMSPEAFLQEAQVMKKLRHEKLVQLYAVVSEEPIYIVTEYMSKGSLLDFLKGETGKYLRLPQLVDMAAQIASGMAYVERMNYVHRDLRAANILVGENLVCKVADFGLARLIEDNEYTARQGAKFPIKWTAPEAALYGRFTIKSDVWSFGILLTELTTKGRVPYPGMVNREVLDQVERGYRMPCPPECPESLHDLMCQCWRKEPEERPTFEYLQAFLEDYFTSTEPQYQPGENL
In test [8] the target is Platelet-derived growth factor receptor (Homo sapiens, UniProt P09619+P16234). Description: Inhibition of PDGFR. In kind it is protein-complex assay.
The target of test [9] is Aurora kinase A (Mus musculus) (UniProt P97477). In words: Inhibition of Aurora-A.
Sequence of Aurora kinase A (Mus musculus) (P97477 whole entry, looked up): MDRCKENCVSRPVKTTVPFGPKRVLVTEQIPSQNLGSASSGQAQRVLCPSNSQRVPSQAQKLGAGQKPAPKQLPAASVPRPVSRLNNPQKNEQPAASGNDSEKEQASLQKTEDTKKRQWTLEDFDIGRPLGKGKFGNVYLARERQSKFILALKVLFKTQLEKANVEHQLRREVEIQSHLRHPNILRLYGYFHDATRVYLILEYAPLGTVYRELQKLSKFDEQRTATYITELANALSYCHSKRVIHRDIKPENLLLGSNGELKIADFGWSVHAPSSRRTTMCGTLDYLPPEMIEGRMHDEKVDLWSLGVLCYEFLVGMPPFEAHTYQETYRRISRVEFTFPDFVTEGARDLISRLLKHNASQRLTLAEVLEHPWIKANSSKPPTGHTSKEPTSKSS
The target of test [10] is T1, Cyclin-dependent kinase 4. In words: Inhibition of CDK4. An outline of the steps: as §1

T1 sequence (P11802 whole entry): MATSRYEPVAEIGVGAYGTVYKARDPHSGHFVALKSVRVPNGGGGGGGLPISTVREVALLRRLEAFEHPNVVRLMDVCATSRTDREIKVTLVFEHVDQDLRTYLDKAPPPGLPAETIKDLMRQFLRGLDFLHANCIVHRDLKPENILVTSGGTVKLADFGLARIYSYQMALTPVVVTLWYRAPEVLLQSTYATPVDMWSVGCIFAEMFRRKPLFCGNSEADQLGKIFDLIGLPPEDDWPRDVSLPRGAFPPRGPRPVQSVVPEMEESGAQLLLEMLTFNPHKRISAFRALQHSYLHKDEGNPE

In [1], `CN1CCN(c2ccc(Nc3ncc4ccn(-c5cccnc5)c4n3)cc2)CC1` had a half-inhibitory concentration (IC50) of 1400 nM.

In the case of `CN1CCN(c2ccc(Nc3ncc4ccn(C5CCCCC5)c4n3)cc2)CC1`, the IC50 came to 100 nM in [2]; 1500 nM in [3]; 160 nM in [4]; 1000 nM in test [5]; 1600 nM in test [6]; 31 nM in [1]. In addition, the 50% inhibitory concentration (IC50) is 710 nM in test [7], 290 nM in test [8], 47 nM in [9] and 31 nM in test [10].

In turn, `CN1CCN(c2ccc(Nc3ncc4ccn(C5CC6CCC5C6)c4n3)cc2)CC1` (centres undefined) yielded a half-inhibitory concentration (IC50) in test [1] of 29 nM.

Consider `COCCN1CCN(c2ccc(Nc3ncc4ccn(C5CCCCC5)c4n3)cc2)CC1`, for which, in [1], the IC50 stood at 110 nM. Compared with the last compound, the IC50 is about 3.8-fold higher.

`O=C(O)Cc1cccc(Nc2ncc3ccn(C4CCCCC4)c3n2)c1`: 350 nM corresponded to half-maximal inhibition in test [1] (IC50).

Take `O=S1(=O)CCN(c2ccc(Nc3ncc4ccn(C5CCCCC5)c4n3)cc2)CC1`: in [1], the IC50 stood at 1000 nM.

In turn, `COc1cccc(-n2ccc3cnc(Nc4ccc(N5CCN(C)CC5)cc4)nc32)c1` gave an IC50 in test [1] of 340 nM.

`c1cc(N2CCOCC2)ccc1Nc1ncc2ccn(C3CCCCC3)c2n1` displayed a half-maximal inhibitory concentration (IC50) in [1] of 600 nM.

As for `CN1CCN(c2ccc(Nc3ncc4ccn(-c5cccc(S(C)(=O)=O)c5)c4n3)cc2)CC1`, in [1], 2000 nM corresponded to half-maximal inhibition (IC50). This IC50 lies about 3.3-fold higher than the previous one.

As for `CN1CCN(c2ccc(Nc3ncc4ccn(C5Cc6ccccc6C5)c4n3)cc2)CC1`, the IC50 in [1] was determined as 2100 nM. This IC50 and that of the compound before are within 1.5-fold of each other.
